Sampled rows, rich in hits. Any-hit rate of the full collection: about 2.3%.
Scp1 inh – inhibitors of human Scp-1 phosphatase; Recombinant Scp1, phosphopeptide, malachite green phosphate absorbance; inhibition, % at 20 µM; actives 0.88% (n = 340,000); AID 493091;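 active = inhibition above about 50% at 20 µM, limit read from the data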;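 also: plate controls were DMSO wells with enzyme for no effect and wells lacking enzyme for full effect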
Target sequence (Q9GZU7 76-261 limits assumed): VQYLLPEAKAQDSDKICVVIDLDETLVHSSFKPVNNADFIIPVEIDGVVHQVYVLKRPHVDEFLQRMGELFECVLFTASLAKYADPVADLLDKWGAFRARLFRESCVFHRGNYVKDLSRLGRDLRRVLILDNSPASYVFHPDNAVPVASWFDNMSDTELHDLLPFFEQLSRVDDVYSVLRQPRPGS
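System: truncated SCP-1 phosphatase (76-261aa); medium: Tris acetate buffer pH 5.5 with MgCl2 and Tween-20; incubation: 45 min room-temperature reaction, 5 min colour, 30 min stabiliser; compound: single 20 µM dose, 1% DMSO; reagent: Phosphorylated 17-residue peptide substrate; read-out: % inhibition at 20 µM; technique: colorimetric free-phosphate detection, absorbance 630 nm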
Rpn11 block – inhibitors of human proteasome Rpn11. human 26S proteasome, Ub4-pepOG fluorescence polarization; 20S core pre-blocked with epoxomicin. inhibition, % at 20 µM. actives 0.59% (n = 360,000);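 active = inhibition at 20 µM, scaled to each plate's controls, above about 33%, limit read from the data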
SUMO1 PPI mod – alters human SUMO1 binding to SIM partners; P63165; inhibition, % at 20 µM; actives 0.33% (n = 360,000); SUMO1 binding to a labelled peptide, TR-FRET, 1 h; in the data active = inhibition above about 37%
Target sequence (P63165 whole entry, looked up): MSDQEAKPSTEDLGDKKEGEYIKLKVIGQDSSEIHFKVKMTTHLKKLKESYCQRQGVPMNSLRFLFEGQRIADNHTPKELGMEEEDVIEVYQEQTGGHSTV
STEP block – inhibitors of human striatal-enriched phosphatase STEP; P54829; recombinant STEP, OMFP fluorogenic substrate, fluorescence; inhibition, % at 20 µM; actives 0.25% (n = 360,000); AID 588621;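 active = inhibition at 20 µM, scaled per plate between control wells, above about 37%, limit read from the data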;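 also: 0% = DMSO with enzyme and substrate and 100% = substrate only without enzyme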
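Material: STEP (striatal-enriched tyrosine phosphatase) enzyme, cell-free | Medium: 50 mM Bis-Tris pH 6.0 with 2.5 mM DTT and 0.005% Tween 20 | Read-out: Percent inhibition scaled to no-enzyme and uninhibited-enzyme controls, plate-pattern corrected | Signal: Fluorescence read at 480 nm ex / 540 nm em | Times: 20 min reaction, room temperature, in the dark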
DNMT1 inh – DNMT1 (human) enzyme inhibition | inhibition (reported as % activation of signal), % at 10 µM | DNMT1 molecular beacon, Hinp1I cleavage, fluorescence | P26358 | actives 0.83% (n = 360,000) | AID 588458; in the data active = inhibition above about 50%
LMPTP inh – blocks human LMPTP phosphatase. actives 0.22% (n = 360,000). P24666. recombinant LMPTP-A, OMFP fluorogenic substrate, fluorescence intensity. AID 651560. inhibition, % at 20 µM;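 active = compounds that cut the enzyme signal by at least half of the control window in the single-dose screen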;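 also: plate controls were DMSO wells with enzyme plus substrate for no effect and substrate without enzyme for full effect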
Target sequence (P24666 whole entry, looked up): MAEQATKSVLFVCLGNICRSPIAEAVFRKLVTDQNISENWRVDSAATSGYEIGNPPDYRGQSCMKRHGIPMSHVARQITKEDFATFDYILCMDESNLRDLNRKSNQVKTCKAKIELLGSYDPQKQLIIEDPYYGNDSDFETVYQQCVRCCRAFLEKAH
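Assay system: LMPTP-A phosphatase enzyme | Input: 0.625 nM enzyme | Also added: Fluorogenic phosphatase substrate OMFP at 400 µM final | Compound dosing: One test concentration per compound, 20 µM, with 3% DMSO overall | Schedule: 50 min enzyme reaction at room temperature, protected from light | Signal: Fluorescence intensity | Benchmarks: no-enzyme and uninhibited controls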
* marks the source's active call; other numbers are inactive results; i = inactive; / = not tested or not shown; + = active, no number.

SMILES	Scp1 inh	Rpn11 block	SUMO1 PPI mod	STEP block	DNMT1 inh	LMPTP inh
O=C1NN(c2cccc(Br)c2)C(=O)/C1=C/c1ccc(-c2cc([N+](=O)[O-])ccc2O)o1	99*	27	102*	70*	53*	77*
O=C(CSc1ccc2ccccc2c1)Nc1ccc(S(=O)(=O)Nc2nccs2)cc1	-8	3	10	-1	-16	3
Nc1cc2c3c(cccc3c1)C(=O)N(CCN1CCCC1)C2=O	1	-54	-27	-1	51*	22
O=C1c2cccc3cc([N+](=O)[O-])cc(c23)C(=O)N1CCN1CCCC1	-2	-31	-21	4	70*	40
COC(=O)c1cccc(C(=O)N2CCCC(Nc3ccc(C)c(C)c3)C2)c1 (stereo unspecified)	-5	6	2	-2	-1	0
CSc1ccc(Cn2c(C)c(C(=O)NCc3cccs3)sc2=O)cc1	/	1	4	3	0	1
CCOC(=O)C1=C(C)N(c2ccc(C)c(C)c2)C(=O)/C1=C\c1ccco1	-15	2	-4	2	4	3
C=CCNc1nc(NCc2ccccc2)c(C#N)c2c1CN(C)CC2	-3	-14	8	-1	3	3
O=C(COC(=O)c1ccccc1)Nc1ccc2[nH]c(=O)[nH]c2c1	-3	3	4	-3	0	-1
O=C(O)c1cccc(N2C(=O)/C(=C/c3ccc(SCc4ccc(Cl)cc4)o3)SC2=S)c1	70*	/	70*	16	84*	49
CCCc1nnc(SCc2ccc(OC)cc2)n1N	-3	5	-2	-2	-4	-2
Cc1cc(C)c(S(=O)(=O)/N=C2/C=C(Sc3ncn[nH]3)C(=O)c3ccccc32)cc1C	4	28	92*	7	16	14
O=C(NCCc1ccccn1)c1c(-c2ccsc2)sc2ccccc12	100*	-8	-9	0	2	-1
COc1cccc(CNC(=O)C2CCN(S(=O)(=O)c3ccc(-n4cnnn4)cc3)CC2)c1	-8	4	4	1	0	1
O=[N+]([O-])c1ccc(O)c(/C=N/Nc2ncnc3c2cnn3-c2ccccc2)c1	11	20	19	10	-21	50*
CCOC(=O)c1ccccc1N/C=C/C(=O)c1ccccc1	0	-2	-23	0	-5	2
COc1cccc(/C=N/NC(=O)c2cc3c(OC)cccc3[nH]2)c1O	-11	-3	51*	1	5	-1
CSc1nnc(C)c(=O)n1COC(=O)c1ccc(S(=O)(=O)N(C)C)cc1	-3	0	0	-2	2	-2
COc1cc(/C=N/n2c(-c3ccccc3)n[nH]c2=S)cc(OC)c1O	-6	1	0	4	1	-2
O=C(N/C=C/c1ccco1)OCc1ccccc1	4	36*	0	2	-5	2
O=[N+]([O-])c1ccc(Oc2cccc(F)c2)c2ccncc12	-8	0	-28	-3	-5	2
CC1CCCN(Cc2c(O)ccc3c2O/C(=C\c2ccco2)C3=O)C1 (stereo unspecified)	6	-88	2	-6	61*	14
Nc1ccc(NC(=O)c2ccc(C(=O)Nc3ccc(N)cc3)cc2)cc1	-10	16	59*	39	-22	6
Cc1cc(N/N=C/c2ccccc2O)c2ccccc2n1	-4	6	-19	-2	20	51*
CCOc1ccc(/C=N/NC(=O)c2cc(-c3ccco3)nc3ccccc23)cc1	-1	4	-4	2	-10	1
SMILES	Scp1 inh	Rpn11 block	SUMO1 PPI mod	STEP block	DNMT1 inh	LMPTP inh
COc1cc(/C=C2/NC(=O)N(c3cccc(Cl)c3)C2=O)ccc1O	-1	-1	-8	-2	1	5
O=C(NCCN1CCCC1=O)C1CCC(=O)N(CCc2cccc(F)c2)C1 (stereo unspecified)	-7	2	44*	2	1	0
CCN1/C(=C/C=C/C=C/C=C/c2sc3ccccc3[n+]2CC)Sc2ccccc21	21	39	-37	1	81*	14
CCOC(=O)c1cc(C#N)c(SC(C)C(=O)NC2CCCCC2)nc1C (stereo unspecified)	-8	-5	-7	3	9	-1
CN1/C(=C\C=N\NC(=O)c2cccnc2)C(C)(C)c2ccccc21	-3	4	-6	0	-3	-1
COc1ccc(Br)cc1/C=N/n1c(-c2ccccc2)n[nH]c1=S	-2	3	4	0	4	-2
COc1ccc(C(=O)Nc2nc(-c3ccc([N+](=O)[O-])cc3)c(-c3ccc(OC)cc3)s2)cc1	-19	61*	-5	2	1	1
CC1=C(C(=O)Nc2ccc(CC(=O)NCc3ccccc3C)cc2)SCCO1	-6	-1	4	2	-1	0
N#CC1=C(N)SC(N)=C(C#N)C1c1ccc([N+](=O)[O-])cc1	-4	57*	-12	0	1	7
COc1ccc(NC(=S)NNC(=O)CNc2ccc(Cl)cc2)cc1	-6	-3	1	1	-6	-1
COC(=O)c1ccccc1-c1c2ccc(=N)cc-2oc2cc(N)ccc12	5	-246	i	i	+	i
O=C(Nc1ccc2c(c1)OCO2)c1csc([C@H]2C[C@H](O)[C@@H](CO)O2)n1	/	2	3	-3	0	0
CCn1cc(C(=O)O)c(=O)c2cc(F)c(N3CCN(C(=S)NC(=O)c4c(OC)cccc4OC)CC3)cc21	-5	6	6	5	0	65*
CCN1CCN(c2ccc(Nc3ccnc4ccccc34)cc2)CC1	-2	0	-28	-3	7	67*
O=C(CSc1nnnn1-c1ccc(F)cc1)Nc1ccccc1F	-5	-3	4	-2	1	-1
CSCCC(NC(=O)C1CCCC1)c1nnc2ccccn12 (stereo unspecified)	-5	12	-4	8	2	0
O=C(O)c1cccc(-n2cccc2/C=C2/NC(=O)N(c3ccc(Cl)cc3)C2=O)c1	81*	/	106*	94*	87*	81*
COc1ccc(C2=CC3=C(Br)C(=O)C(C)(OC(=O)c4cccs4)C(=O)C3=CO2)cc1 (stereo unspecified)	9	13	44*	2	-9	0
Cc1cc(C)cc(NC(=O)c2ccc(CNc3c(N4CCCC4)c(=O)c3=O)cc2)c1	-4	3	51*	0	-4	0
